ChEMBL document CHEMBL1944537, “6-Nitrobenzimidazole derivatives: potential phosphodiesterase inhibitors: synthesis and structure-activity relationship” (Bioorg Med Chem, 2012)
pIC50: −log10 of the molar value.

Molecular target: not listed separately
Assay: (§1) Inhibition of Bothrops atrox venom phosphodiesterase-1 assessed as conversion of […] p-nitrophenol using bis(p-nitropheny1) phosphate as substrate preincubated for 30 mins by spectrophotometric analysis
In short: (§2)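 Crude dried snake venom as enzyme source, 0.000742 U/well, in 33 mM Tris-HCl pH 8.8 with 30 mM magnesium acetate. Substrate 0.33 mM bis(p-nitrophenyl) phosphate. Enzyme and test sample pre-incubated 30 min, then p-nitrophenol release followed as OD/min at 410 nm, 37 °C, on a microtitre plate reader. EDTA positive control. Run in triplicate; IC50 determined.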

| Compound | pIC50 |
| --- | --- |
| O=[N+]([O-])c1ccc2nc(-c3c(O)cc(O)cc3O)[nH]c2c1 | 5.19 |
| O=C(O)CN(CCN(CC(=O)O)CC(=O)O)CC(=O)O [EDETIC ACID] | 3.56 |
| COc1ccc(-c2nc3cc([N+](=O)[O-])ccc3[nH]2)cc1OC | 4.20 |
| O=[N+]([O-])c1ccc2[nH]c(-c3ccc(Cl)cc3)nc2c1 | 3.92 |
| O=[N+]([O-])c1ccc(-c2nc3cc([N+](=O)[O-])ccc3[nH]2)cc1 | 3.81 |
| O=[N+]([O-])c1ccc2nc(-c3ccc(O)cc3O)[nH]c2c1 | 4.94 |
| O=[N+]([O-])c1ccc2nc(-c3ccc(O)c(O)c3)[nH]c2c1 | 5.24 |
| O=[N+]([O-])c1ccc2nc(-c3ccc(O)cc3)[nH]c2c1 | 5.62 |
| O=[N+]([O-])c1ccc2nc(-c3ccc(O)c(O)c3O)[nH]c2c1 | 4.98 |
| O=[N+]([O-])c1ccc2nc(-c3cccc(O)c3O)[nH]c2c1 | 5.82 |
| O=[N+]([O-])c1ccc2nc(-c3cc(Cl)cc(Cl)c3O)[nH]c2c1 | 3.53 |

System: Bothrops atrox
Assay: as §1
Parameters: concentration or dose not given beside the values
In short: as §2

| Compound | inhibition |
| --- | --- |
| O=[N+]([O-])c1ccc2[nH]c(-c3ccncc3)nc2c1 | < 50% |
| O=[N+]([O-])c1ccc2nc(-c3ccccc3Cl)[nH]c2c1 | < 50% |
| O=[N+]([O-])c1ccc2[nH]c(-c3ccccc3)nc2c1 | < 50% |
| O=[N+]([O-])c1ccc2nc(-c3cc(O)ccc3O)[nH]c2c1 | < 50% |
| O=[N+]([O-])c1ccc2nc(-c3ccccc3F)[nH]c2c1 | < 50% |
| O=[N+]([O-])c1ccc2nc(-c3cc(Br)cc(Br)c3O)[nH]c2c1 | < 50% |
| O=[N+]([O-])c1ccc2nc(-c3ccc(Cl)c(Cl)c3)[nH]c2c1 | < 50% |
| O=[N+]([O-])c1ccc(Cl)c(-c2nc3ccc([N+](=O)[O-])cc3[nH]2)c1 | < 50% |
| CN(C)c1ccc(-c2nc3ccc([N+](=O)[O-])cc3[nH]2)cc1 | < 50% |
| COc1cccc(-c2nc3ccc([N+](=O)[O-])cc3[nH]2)c1O | < 50% |
| O=[N+]([O-])c1ccc2nc(-c3ccc(Br)cc3)[nH]c2c1 | < 50% |
| CSc1ccc(-c2nc3ccc([N+](=O)[O-])cc3[nH]2)cc1 | < 50% |
| O=[N+]([O-])c1ccc2nc(-c3cccc4cc5ccccc5cc34)[nH]c2c1 | < 50% |
| O=[N+]([O-])c1ccc2nc(-c3ccc(Cl)cc3Cl)[nH]c2c1 | < 50% |
| O=[N+]([O-])c1ccc2nc(-c3cccc4c3ccc3ccccc34)[nH]c2c1 | < 50% |
| O=[N+]([O-])c1ccc2nc(-c3ccccc3O)[nH]c2c1 | < 50% |
| Cc1ccc(-c2nc3cc([N+](=O)[O-])ccc3[nH]2)cc1 | < 50% |
| O=[N+]([O-])c1ccc2nc(-c3ccsc3)[nH]c2c1 | < 50% |
| CCOc1cccc(-c2nc3ccc([N+](=O)[O-])cc3[nH]2)c1O | < 50% |
| O=[N+]([O-])c1ccc2nc(-c3cc(Cl)ccc3O)[nH]c2c1 | < 50% |
